In ChEMBL document CHEMBL2429803, “Animal toxicity of hairpin pyrrole-imidazole polyamides varies with the turn unit” (J Med Chem, 2013):

Assays:
Mus musculus [1] = assay: Acute toxicity in C57BL/6J mouse assessed as weight loss at 10 mg/kg, sc after 9 days; type: organism-based; set-up: dose 10 mg/kg, route subcutaneous; details: in vivo, 216 h
Summary of the method: (§1)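 Male C57BL/6J mice, 8 weeks old, were acclimated 3 days and then given a single sc injection of 1, 3 or 10 mg/kg in 25% DMSO/saline vehicle (up to 200 μL), n = 4 per group. Weight, behaviour and appearance were monitored daily for 9 days before sacrifice. The humane end point was visible duress or weight loss over 15% of the original.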

Mus musculus [2] = assay: Toxicity in C57BL/6J mouse assessed as weight loss at 1 mg/kg, sc administered every 3 days for a cycle of 3 injections; type: organism-based; set-up: dose 1 mg/kg, route subcutaneous; details: in vivo, 72 h
Summary of the method: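 8-week-old male C57BL/6J mice, acclimated 3 days, groups of three, dosed sc in 25% DMSO/saline vehicle once every 3 days, sacrificed 2 days after the last injection. Body weight recorded on injection days and at end point; humane end point set at visible duress or >15% loss of original body weight.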

Mus musculus [3] = assay: Acute toxicity in C57BL/6J mouse assessed as lesions in stomach at 1 to 10 mg/kg, sc after 9 days; type: organism-based; set-up: dose 1-10 mg/kg, route subcutaneous; details: in vivo, 216 h
Summary of the method: (§2)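 Male C57BL/6J mice, 8 weeks old, received a single sc dose (1, 3 or 10 mg/kg in 25% DMSO/saline, n = 4 per group) and were sacrificed after 9 days. Two representative animals per group were fixed in 10% formalin. Cecum, duodenum, heart, ileum, kidney, liver, lung, pancreas, spleen and stomach were examined blind by a veterinary pathologist and lesions graded mild, moderate or severe.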

Mus musculus [4] = assay: Toxicity in C57BL/6J mouse assessed as epithelial necrosis and apoptosis in kidney at 1 mg/kg, sc administered every 3 days for a cycle of 3 injections measured 2 days post last injection; type: organism-based; set-up: dose 1 mg/kg, route subcutaneous; details: in vivo, 48 h
Summary of the method: (§3)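 Male C57BL/6J mice, 8 weeks old, given 1 mg/kg sc every 3 days for three injections and sacrificed 2 days after the last one. Two mice per group fixed in 10% formalin. A veterinary pathologist, blinded, examined cecum, duodenum, heart, ileum, kidney, liver, lung, pancreas, spleen and stomach. Lesions graded mild, moderate or severe.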

Mus musculus [5] = assay: Acute toxicity in C57BL/6J mouse assessed as tubular epithelial necrosis and apoptosis in kidney at 3 mg/kg, sc after 9 days; type: organism-based; set-up: dose 3 mg/kg, route subcutaneous; details: in vivo, 216 h; summary of the method: as §2
Mus musculus [6] = assay: Acute toxicity in C57BL/6J mouse assessed as mild lymphoid apoptosis in white pulp of spleen at 10 mg/kg, sc after 9 days; type: organism-based; set-up: dose 10 mg/kg, route subcutaneous; details: in vivo, 216 h; summary of the method: as §2
[7] = Metabolic stability in human liver microsomes after 1 hr by LC/MS/MS analysis in presence of NADPH; type: ADME, Microsome; details: read-out: Stability
Summary of the method: (§4)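 Compound incubated at 37 °C for 60 min with 1 mg/mL human or mouse liver microsomes in 100 mM KH2PO4, 3 mM MgCl2, pH 7.4, with 2 mM NADPH or without it. Stopped with ice-cold methanol, then precipitate removed. Analyzed by LC/MS/MS as % remaining versus time zero. Duplicates.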

Mus musculus [8] = assay: Acute toxicity in C57BL/6J mouse assessed as moderate atypical tubular regeneration in kidney at 3 mg/kg, sc after 9 days; type: organism-based; set-up: dose 3 mg/kg, route subcutaneous; details: in vivo, 216 h; summary of the method: as §2
[9] = Metabolic stability in mouse liver microsomes after 1 hr by LC/MS/MS analysis in presence of NADPH; type: ADME, Microsome; details: read-out: Stability; summary of the method: as §4
Mus musculus [10] = assay: Acute toxicity in C57BL/6J mouse assessed as diffuse hepatocellular necrosis and apoptosis at 10 mg/kg, sc after 9 days; type: organism-based; set-up: dose 10 mg/kg, route subcutaneous; details: in vivo, 216 h; summary of the method: as §2
Mus musculus [11] = assay: Toxicity in C57BL/6J mouse assessed as mild tubular attenuation in kidney at 1 mg/kg, sc administered every 3 days for a cycle of 3 injections measured 2 days post last injection; type: organism-based; set-up: dose 1 mg/kg, route subcutaneous; details: in vivo, 48 h; summary of the method: as §3
Mus musculus [12] = assay: Acute toxicity in C57BL/6J mouse assessed as lesions in GI tract at 1 to 10 mg/kg, sc after 9 days; type: organism-based, Gastrointestinal tract; set-up: dose 1-10 mg/kg, route subcutaneous; details: in vivo, 216 h; summary of the method: as §2
[13] = Metabolic stability in human liver microsomes after 1 hr by LC/MS/MS analysis; type: ADME, Microsome; details: read-out: Stability; summary of the method: as §4
Mus musculus [14] = assay: Toxicity in C57BL/6J mouse assessed as karyomegaly in kidney at 1 mg/kg, sc administered every 3 days for a cycle of 3 injections measured 2 days post last injection; type: organism-based; set-up: dose 1 mg/kg, route subcutaneous; details: in vivo, 48 h; summary of the method: as §3
Mus musculus [15] = assay: Acute toxicity in C57BL/6J mouse assessed as acute morbidity at 10 mg/kg, sc after 9 days; type: organism-based; set-up: dose 10 mg/kg, route subcutaneous; details: in vivo, 216 h; summary of the method: as §1
Mus musculus [16] = assay: Toxicity in C57BL/6J mouse assessed as mild multifocal hepatocellular necrosis and apoptosis in liver at 1 mg/kg, sc administered every 3 days for a cycle of 3 injections measured 2 days post last injection; type: organism-based; set-up: dose 1 mg/kg, route subcutaneous; details: in vivo, 48 h; summary of the method: as §3
Mus musculus [17] = assay: Toxicity in C57BL/6J mouse assessed as morbidity at 1 mg/kg, sc administered every 3 days for a cycle of 3 injections; type: organism-based; set-up: dose 1 mg/kg, route subcutaneous; details: in vivo, 72 h
Summary of the method: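 Male C57BL/6J mice, 3 per group, given 1 mg/kg sc every 3 days. Weight recorded on injection days. Watched for signs of duress. Humane end point was visible duress or weight loss over 15% of starting body weight.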

Mus musculus [18] = assay: Acute toxicity in C57BL/6J mouse assessed as lesions in lungs at 1 to 10 mg/kg, sc after 9 days; type: organism-based; set-up: dose 1-10 mg/kg, route subcutaneous; details: in vivo, 216 h; summary of the method: as §2
Mus musculus [19] = assay: Acute toxicity in C57BL/6J mouse assessed as lesions in heart at 1 to 10 mg/kg, sc after 9 days; type: organism-based; set-up: dose 1-10 mg/kg, route subcutaneous; details: in vivo, 216 h; summary of the method: as §2
[20] = Metabolic stability in mouse liver microsomes after 1 hr by LC/MS/MS analysis; type: ADME, Microsome; details: read-out: Stability; summary of the method: as §4
Mus musculus [21] = assay: Acute toxicity in C57BL/6J mouse assessed as lesions in pancreas at 1 to 10 mg/kg, sc after 9 days; type: organism-based; set-up: dose 1-10 mg/kg, route subcutaneous; details: in vivo, 216 h; summary of the method: as §2
Mus musculus [22] = assay: Acute toxicity in C57BL/6J mouse assessed as diffuse hepatocellular necrosis and apoptosis at 10 mg/kg, sc after 9 days; details: in vivo, 216 h
[23] = Drug uptake in nucleus of C57BL/6J mouse liver at 3 mg/kg, sc after 24 hrs by confocal microscopic analysis; type: ADME, organism-based; set-up: dose 3 mg/kg, route subcutaneous; details: in vivo
Summary of the method: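 Male C57BL/6J mice, 2 per group, injected with 50 nmol (~3 mg/kg) of fluorescein-conjugated polyamide and sacrificed 24 h later. Liver fixed in 10% formalin for 48 h, cryoprotected in 15% then 30% sucrose, and frozen. Nuclear fluorescence assessed by confocal microscopy in 10 μm sections.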

## Cn1cc2cc1C(=O)NCCCC(=O)Nc1cn(C)c(n1)C(=O)Nc1cc(n(C)c1)C(=O)Nc1cc(n(C)c1)C(=O)Nc1cc(n(C)c1)C(=O)NCC[C@@H](N)C(=O)Nc1cn(C)c(n1)C(=O)Nc1cc(n(C)c1)C(=O)Nc1cc(n(C)c1)C(=O)N2
Mus musculus [1]
  Activity: Non-toxic

## CN(CCCNC(=O)c1cccc(C(=O)O)c1)CCCNC(=O)c1cc(NC(=O)c2cc(NC(=O)c3cc(NC(=O)c4nc(NC(=O)C[C@@H](N)CNC(=O)c5cc(NC(=O)c6cc(NC(=O)c7cc(NC(=O)c8nccn8C)cn7C)cn6C)cn5C)cn4C)cn3C)cn2C)cn1C
Mus musculus [2]
  Activity: Non-toxic
Mus musculus [3]
  Activity: Non-toxic
Mus musculus [4]
  Activity: Toxic
Mus musculus [5]
  Activity: Toxic
Mus musculus [6]
  Activity: Toxic
[7]
  remaining at 1 h: > 90%
Mus musculus [8]
  Activity: Toxic
[9]
  remaining at 1 h: > 90%
Mus musculus [10]
  Activity: Toxic
Mus musculus [11]
  Activity: Toxic
Mus musculus [1]
  Activity: Toxic
Mus musculus [12]
  Activity: Non-toxic
[13]
  remaining at 1 h: > 90%
Mus musculus [14]
  Activity: Toxic
Mus musculus [15]
  Activity: Toxic
Mus musculus [16]
  Activity: Toxic
Mus musculus [17]
  Activity: Non-toxic
Mus musculus [18]
  Activity: Non-toxic
Mus musculus [19]
  Activity: Non-toxic
[20]
  remaining at 1 h: > 90%
Mus musculus [21]
  Activity: Non-toxic
Mus musculus [22]
  Activity: Toxic

## CC(=O)N[C@@H](CNC(=O)c1cc(NC(=O)c2cc(NC(=O)c3cc(NC(=O)c4nccn4C)cn3C)cn2C)cn1C)CC(=O)Nc1cn(C)c(C(=O)Nc2cc(C(=O)Nc3cc(C(=O)Nc4cc(C(=O)NCCCN(C)CCCNC(=S)Nc5ccc(-c6c7ccc(=O)cc-7oc7cc(O)ccc67)c(C(=O)O)c5)n(C)c4)n(C)c3)n(C)c2)n1
[23]
  Drug uptake: Active
